Test results taken from ChEMBL document CHEMBL3813675, “Identification of potent and selective retinoic acid receptor gamma (RARγ) antagonists for the treatment of osteoarthritis pain using structure based drug design” (Bioorg Med Chem Lett, 2016).

Legend:
[1] = target: T1, Retinoic acid receptor gamma (Homo sapiens) (UniProt P13631); test: Antagonist activity at RARgamma-LBD (unknown origin) expressed in HEK-293 cells assessed as inhibition of ATRA induced Gal4/luciferase gene expression after 24 hrs; assay type: cell-based; settings: HEK293
T1 sequence (whole entry): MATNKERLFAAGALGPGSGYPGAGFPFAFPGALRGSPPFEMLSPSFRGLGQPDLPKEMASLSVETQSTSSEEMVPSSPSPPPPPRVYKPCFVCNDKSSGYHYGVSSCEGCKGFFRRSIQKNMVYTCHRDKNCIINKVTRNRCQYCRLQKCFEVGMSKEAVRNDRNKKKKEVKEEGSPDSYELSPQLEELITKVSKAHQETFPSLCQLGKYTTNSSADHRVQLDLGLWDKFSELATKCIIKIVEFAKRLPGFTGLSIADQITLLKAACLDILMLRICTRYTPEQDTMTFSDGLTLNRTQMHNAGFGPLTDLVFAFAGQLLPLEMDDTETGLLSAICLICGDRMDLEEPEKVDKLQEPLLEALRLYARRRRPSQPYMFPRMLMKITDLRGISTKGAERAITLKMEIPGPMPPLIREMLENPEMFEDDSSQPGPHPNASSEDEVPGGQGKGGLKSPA

[2] = target: T1, Retinoic acid receptor gamma (Homo sapiens); test: Antagonist activity at RARgamma-LBD (unknown origin) expressed in HEK-293 cells assessed as inhibition of ATRA induced Gal4/luciferase gene expression after 24 hrs relative to ATRA; assay type: cell-based; settings: HEK293
[3] = target: T2, Retinoic acid receptor alpha/Retinoid X receptor alpha (Homo sapiens, UniProt P10276); test: Displacement of [3H]-TTNPB from RARalpha/RXRalpha (unknown origin) expressed in baculovirus expression system by scintillation proximity assay
T2 sequence (P10276 whole entry): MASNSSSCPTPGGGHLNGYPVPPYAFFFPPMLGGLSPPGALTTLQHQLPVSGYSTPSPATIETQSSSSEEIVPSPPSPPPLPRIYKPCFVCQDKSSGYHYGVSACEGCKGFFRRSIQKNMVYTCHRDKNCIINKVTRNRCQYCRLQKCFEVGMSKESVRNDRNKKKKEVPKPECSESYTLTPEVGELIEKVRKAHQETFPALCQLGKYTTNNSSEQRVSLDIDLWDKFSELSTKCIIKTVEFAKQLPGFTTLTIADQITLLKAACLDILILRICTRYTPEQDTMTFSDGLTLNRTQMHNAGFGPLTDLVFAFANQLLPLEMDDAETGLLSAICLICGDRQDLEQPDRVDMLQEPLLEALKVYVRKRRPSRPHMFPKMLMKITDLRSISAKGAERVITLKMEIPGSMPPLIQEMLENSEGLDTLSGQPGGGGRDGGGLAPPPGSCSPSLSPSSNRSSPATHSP
T2 sequence (P19793 whole entry): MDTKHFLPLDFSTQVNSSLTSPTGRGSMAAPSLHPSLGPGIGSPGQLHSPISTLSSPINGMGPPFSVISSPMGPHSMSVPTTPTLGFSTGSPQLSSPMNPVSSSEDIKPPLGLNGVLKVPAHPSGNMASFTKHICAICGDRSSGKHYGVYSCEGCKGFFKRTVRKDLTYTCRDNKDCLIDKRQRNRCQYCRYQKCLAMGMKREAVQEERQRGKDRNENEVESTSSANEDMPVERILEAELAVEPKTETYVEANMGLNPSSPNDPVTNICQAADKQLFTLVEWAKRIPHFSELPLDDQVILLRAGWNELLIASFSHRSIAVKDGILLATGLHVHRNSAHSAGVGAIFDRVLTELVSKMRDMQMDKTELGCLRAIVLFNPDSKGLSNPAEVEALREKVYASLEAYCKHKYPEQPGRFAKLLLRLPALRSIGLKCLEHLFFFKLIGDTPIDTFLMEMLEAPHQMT

[4] = target: T3, Retinoic acid receptor RXR-alpha/Retinoic acid receptor beta (Homo sapiens, UniProt P10826); test: Displacement of [3H]-TTNPB from RARbeta/RXRalpha (unknown origin) expressed in baculovirus expression system by scintillation proximity assay
T3 sequence (P10826 whole entry): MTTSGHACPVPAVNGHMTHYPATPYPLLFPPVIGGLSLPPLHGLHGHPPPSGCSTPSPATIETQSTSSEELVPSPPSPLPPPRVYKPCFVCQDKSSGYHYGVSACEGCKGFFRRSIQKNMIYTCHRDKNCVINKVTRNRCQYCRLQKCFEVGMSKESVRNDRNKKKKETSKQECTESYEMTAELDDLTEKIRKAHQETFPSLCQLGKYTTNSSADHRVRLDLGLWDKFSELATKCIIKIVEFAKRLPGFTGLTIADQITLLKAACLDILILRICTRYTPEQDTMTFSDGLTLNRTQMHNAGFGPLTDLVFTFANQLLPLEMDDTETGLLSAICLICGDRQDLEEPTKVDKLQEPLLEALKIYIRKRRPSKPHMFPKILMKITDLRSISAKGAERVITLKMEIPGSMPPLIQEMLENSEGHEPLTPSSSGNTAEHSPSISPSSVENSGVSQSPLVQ
T3 sequence (P19793 whole entry): T2 sequence (P19793 whole entry)

[5] = target: T4, Retinoic acid receptor RXR-alpha/gamma (Homo sapiens, UniProt P13631+P19793); test: Displacement of [3H]-TTNPB from RARgamma/RXRalpha (unknown origin) expressed in baculovirus expression system by scintillation proximity assay
T4 sequence (P13631 whole entry): T1 sequence (whole entry)
T4 sequence (P19793 whole entry): T2 sequence (P19793 whole entry)

[6] = Selectivity index, ratio of Ki for RARalpha/RXRalpha (unknown origin) to Ki for RARgamma/RXRalpha (unknown origin) expressed in baculovirus expression system; set-up: species or system Homo sapiens
Homo sapiens = species on record: Homo sapiens; test: Selectivity index, ratio of Ki for RARbeta/RXRalpha (unknown origin) to Ki for RARgamma/RXRalpha (unknown origin) expressed in baculovirus expression system
[7] = Solubility of the compound in simulated intestinal fluid; assay type: ADME
[8] = target: T5, Retinoic acid receptor alpha (Homo sapiens, UniProt P10276); test: Antagonist activity at RARalpha-LBD (unknown origin) expressed in HEK-293 cells assessed as inhibition of ATRA induced Gal4/luciferase gene expression after 24 hrs; assay type: cell-based, HEK293
T5 sequence (P10276 whole entry): T2 sequence (P10276 whole entry)

[9] = target: T6, Retinoic acid receptor beta (Homo sapiens) (UniProt P10826); test: Antagonist activity at RARbeta-LBD (unknown origin) expressed in HEK-293 cells assessed as inhibition of ATRA induced Gal4/luciferase gene expression after 24 hrs; assay type: cell-based; settings: HEK293
T6 sequence (whole entry): T3 sequence (P10826 whole entry)

[10] = Oral bioavailability in rat at 10 mg/kg measured up to 14 days; assay type: ADME, organism-based; settings: in vivo
Rattus norvegicus [11] = test: Analgesic activity in MIA-induced osteoarthritis-like joint pain rat model assessed as reduction in differential weight bearing between contralateral and ipsilateral limbs administered on day 9 post MIA challenge as single oral dose; assay type: functional; settings: 216 h
How it was run: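 Rats received a single intraarticular injection of mono-iodoacetate into one hind limb joint. Joint pain read as differential weight bearing between contralateral and ipsilateral limbs. Compound given as a single oral dose on the day of testing. ED50 derived from the dose-response.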

[12] = AUC in rat at 0.72 mg/kg, po administered for 14 days; assay type: ADME, organism-based; settings: in vivo
[13] = AUC in rat at 10 mg/kg, po administered for 14 days; assay type: ADME, organism-based; settings: in vivo
[14] = AUC in rat at 30 mg/kg, po administered for 14 days; assay type: ADME, organism-based; settings: in vivo
Rattus norvegicus [15] = test: Toxicity in rat assessed as testicular degeneration at 10 mg/kg, po administered for 14 days; assay type: organism-based; settings: in vivo, 336 h
Rattus norvegicus [16] = test: Toxicity in rat assessed as testicular degeneration at 30 mg/kg, po administered for 14 days; assay type: organism-based; settings: in vivo, 336 h

| Compound | Kb [1] [nM] | Imax [2] [%] | Ki [3] [nM] | Ki [4] [nM] | Ki [5] [nM] | Ratio Ki [6] | Ratio Ki (Homo sapiens) | solubility ([7]; simulated gi fluid) [µg/mL] | solubility ([7]; simulated intestinal fluid, read-out: solubility) [µg/mL] | Kb [8] [nM] | Kb [9] [nM] | bioavailability [10] [%] | ED50 (Rattus norvegicus [11]) [mg/kg] | AUC at 336 h [12] [ng·h/mL] | AUC at 336 h [13] [ng·h/mL] | AUC at 336 h [14] [ng·h/mL] | Activity (Rattus norvegicus [15]) | Activity (Rattus norvegicus [16]) |
| --- | --- | --- | --- | --- | --- | --- | --- | --- | --- | --- | --- | --- | --- | --- | --- | --- | --- | --- |
| CC(C)(C)c1cc(-c2cc(-c3ccc(C(=O)O)cc3)nn2-c2ccc(C(=O)N3CCOCC3)cc2)cc(C(C)(C)C)c1 | 7.2 | > 100 | > 1700 | > 2980 | 2.3 | >752 | > 1320 |  |  |  |  |  |  |  |  |  |  |  |
| CC(C)(C)c1cc(-c2cc(-c3ccc(C(=O)O)cc3)nn2-c2ccc(S(C)(=O)=O)cc2)cc(C(C)(C)C)c1 | 13.5 | > 100 | 461 | 995 | 4.4 | 106 | 228 | < 0.1 |  |  |  |  |  |  |  |  |  |  |
| CC1(C)CC=C(c2ccccc2)c2cc(/C=C/c3ccc(C(=O)O)cc3)ccc21 | 18.5 | > 100 | 7.7 |  | 17.3 |  |  |  |  |  |  |  |  |  |  |  |  |  |
| CC1(C)CCC(C)(C)c2cc(-c3cc(-c4ccc(C(=O)O)cc4)nn3-c3ccc(S(C)(=O)=O)cc3)ccc21 | 2.2 | > 100 | 2.8 | 5.2 | 0.27 | 10 | 10 |  |  |  |  |  |  |  |  |  |  |  |
| CC(C)c1cc(-c2cc(-c3ccc(C(=O)O)cc3)nn2-c2ccc(S(C)(=O)=O)cc2)cc(C(C)(C)C)c1 |  |  | 87 | 131 | 1.6 | 54 |  |  |  |  |  |  |  |  |  |  |  |  |
| CC(C)(C)c1cccc(-c2cc(-c3ccc(C(=O)O)cc3)nn2-c2ccc(S(C)(=O)=O)cc2)c1 |  |  | 1.8 | 4.3 | 1.1 | 1.6 |  |  |  |  |  |  |  |  |  |  |  |  |
| CN1CCN(C(=O)c2ccc(-n3nc(-c4ccc(C(=O)O)cc4)cc3-c3cc(C(C)(C)C)cc(C(C)(C)C)c3)cc2)CC1 | 7.1 | > 100 | > 1700 | > 2980 | 1.1 | >1560 | > 2730 |  | > 1000 | > 4440 | 1510 | 26 | 0.724 | 154 | 9100 | 36800 | Non-toxic | Toxic |
| Cc1cc(-c2cc(-c3ccc(C(=O)O)cc3)nn2-c2ccc(S(C)(=O)=O)cc2)cc(C(C)(C)C)c1 |  |  | 6.2 | 10 | 1.1 | 5.6 |  |  |  |  |  |  |  |  |  |  |  |  |
| CN(C)S(=O)(=O)c1ccc(-n2nc(-c3ccc(C(=O)O)cc3)cc2-c2cc(C(C)(C)C)cc(C(C)(C)C)c2)cc1 | 11.1 | > 100 | > 1700 | > 2980 | 4.1 | >414 | > 725 |  |  |  |  |  |  |  |  |  |  |  |
| CN(C)C(=O)c1ccc(-n2nc(-c3ccc(C(=O)O)cc3)cc2-c2cc(C(C)(C)C)cc(C(C)(C)C)c2)cc1 | 21.3 | > 100 | > 1700 | > 2980 | 2.2 | >766 | > 1340 |  |  |  |  |  |  |  |  |  |  |  |
| CC(C)(C)c1cc(-c2cc(-c3ccc(C(=O)O)cc3)nn2-c2ccc(C(N)=O)cc2)cc(C(C)(C)C)c1 | 14.7 | 79 | > 1700 | > 2980 | 1.4 | >1259 | > 2210 |  |  |  |  |  |  |  |  |  |  |  |
